The target in the test is 26S proteasome chymotrypsin-like activity (human). Kind of test: proteasome function in U2OS cells – cell-based, luminescence, dry powder, set 2, counter-screen, dose response (AID 488804). The conditions noted are these: Proteasome-Glo chymotrypsin luminescence; for activity change, negative = inhibition: at 38 µM (top of the series). Put shortly:
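System: U2OS cells, proteasome chymotrypsin-like activity. Quantity: 2,500 cells per well. Measured by: luminescent Proteasome-Glo readout. Medium: phenol red-free DMEM containing 10% fetal bovine serum. Timing: cells 24 h/37 °C, compounds 4 h, reagent 2 h RT. Replication: duplicates. Control set: MG132 as in-plate positive control.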

Calls of active or inactive are those of the source.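 How the source made its calls: active means luminescence cut by over half relative to the proteasome inhibitor control, with potency below ten times the top valid dose; inactive means no activity, or signal change in the wrong direction.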

`Cc1cccc(CNC(=O)c2cc(-c3ccccc3)on2)c1`: the “activity change, negative = inhibition” value is “inactive”. `Cc1cccc(CNc2nc(-c3ccccn3)nnc2-c2ccccc2)c1`: the “activity change, negative = inhibition” value is “inactive”. The same measure, in the same setting: as for `O=C(NCCCCO)c1cc(-c2ccccc2)on1`, the entry is “inactive”. In the case of `O=C(c1cc(-c2ccccc2)on1)N1CCN(c2ccncc2)CC1`, the “activity change, negative = inhibition” value was “inactive”. The same measure, in the same setting: as for `O=C(Nc1cnc2ccccc2c1)c1cc(-c2ccccc2)on1`, the entry is “inactive”; as for `CC(C)(C)CCNc1nc(-c2ccccn2)nnc1-c1ccccc1`, “inactive”; as for `O=C(NCCCn1ccnc1)c1cc(-c2ccccc2)on1`, “inactive”.

In the case of `c1ccc(-c2nnc(-c3ccccn3)nc2N2CCN(c3ccncc3)CC2)cc1`, the “activity change, negative = inhibition” value is “inactive”. On to `c1ccc(CNc2nc(-c3ccccn3)nnc2-c2ccccc2)cc1`, for which the “activity change, negative = inhibition” value was “inactive”. The same measure, in the same setting: as for `Cc1ccc(CNc2nc(-c3ccccn3)nnc2-c2ccccc2)cc1`, the entry is “inactive”; as for `O=C(c1cc(-c2ccccc2)on1)N1CCC(N2CCOCC2)CC1`, “inactive”; as for `O=C(Nc1nc2ccccc2s1)c1cc(-c2ccccc2)on1`, “inactive”. The same measure, in the same setting: as for `c1ccc(-c2nnc(-c3ccccn3)nc2Nc2nc3ccccc3s2)cc1`, the entry is “inactive”; as for `c1ccc(-c2nnc(-c3ccccn3)nc2NCC2CC2)cc1`, “inactive”. On the same count and under the same terms, as for `Cc1ccc(CNC(=O)c2cc(-c3ccccc3)on2)cc1`, the entry is “inactive”. Turning to `Cn1c(-c2ccccc2)cnc1NC(=O)c1cc(-c2ccccc2)on1`, the “activity change, negative = inhibition” value is “inactive”. Same read-out and setting: as for `c1ccc(-c2cnc(Nc3nc(-c4ccccn4)nnc3-c3ccccc3)s2)cc1`, the entry is “inactive”; as for `c1ccc(-c2nnc(-c3ccccn3)nc2NCC2CCCCC2)cc1`, “inactive”; as for `OCCCNc1nc(-c2ccccn2)nnc1-c1ccccc1`, “inactive”. `CCCCNC(=O)c1cc(-c2ccccc2)on1`: the AC50 is 38 µM. Regarding `CC(C)(C)CCNC(=O)c1cc(-c2ccccc2)on1`, the “activity change, negative = inhibition” value is “inactive”.

Turning to `Cc1ccc(NC(=O)c2cc(-c3ccccc3)on2)cn1`, the “activity change, negative = inhibition” value was “inactive”.

As to `CN(C)CCNC(=O)c1cc(-c2ccccc2)on1`, the “activity change, negative = inhibition” value was “inactive”. In the case of `O=C(Nc1ncc2ccccc2n1)c1cc(-c2ccccc2)on1`, the AC50 was 23.5 µM.

As for `O=C(NCC1CC1)c1cc(-c2ccccc2)on1`, the “activity change, negative = inhibition” value is “inactive”. Regarding `O=C(Nc1cn2ccccc2n1)c1cc(-c2ccccc2)on1`, the AC50 is 6.99 µM. Take `Cc1ccccc1CNC(=O)c1cc(-c2ccccc2)on1`: the “activity change, negative = inhibition” value is “inactive”. As to `O=C(Nc1ccc2ccccc2n1)c1cc(-c2ccccc2)on1`, the “activity change, negative = inhibition” value is “inactive”. Same read-out and setting: as for `C=CCNc1nc(-c2ccccn2)nnc1-c1ccccc1`, the entry is “inactive”; as for `Cn1c(-c2ccccc2)cnc1Nc1nc(-c2ccccn2)nnc1-c1ccccc1`, “inactive”; as for `O=C(c1cc(-c2ccccc2)on1)N1CCC(N2CCCC2)CC1`, “inactive”. Same read-out and setting: as for `Cc1cccc(Nc2nc(-c3ccccn3)nnc2-c2ccccc2)n1`, the entry is “inactive”. Same read-out and setting: as for `c1ccc(-c2nnc(-c3ccccn3)nc2N2CCC(N3CCOCC3)CC2)cc1`, the entry is “inactive”.

As for `O=C(NCC1CCCCC1)c1cc(-c2ccccc2)on1`, the “activity change, negative = inhibition” value is “inactive”. On to `O=C(Nc1ncc(-c2ccccc2)o1)c1cc(-c2ccccc2)on1`, for which the AC50 was 38 µM. Take `CN(C)c1nc(-c2ccccn2)nnc1-c1ccccc1`: the “activity change, negative = inhibition” value is “inactive”. Still for that read-out and setting: as for `O=C(Nc1nnc(-c2ccccc2)s1)c1cc(-c2ccccc2)on1`, the entry is “inactive”; as for `O=C(Nc1nc(-c2ccccc2)cs1)c1cc(-c2ccccc2)on1`, “inactive”. On the same count and under the same terms, as for `OCC1CCN(c2nc(-c3ccccn3)nnc2-c2ccccc2)CC1`, the entry is “inactive”.

Take `O=C(NCCN1CCCCC1)c1cc(-c2ccccc2)on1`: the “activity change, negative = inhibition” value was “inactive”. Still for that read-out and setting: as for `Cn1c(NC(=O)c2cc(-c3ccccc3)on2)nc2ccccc21`, the entry is “inactive”; as for `O=C(c1cc(-c2ccccc2)on1)N1CCC(CO)CC1`, “inactive”.

As for `CN1CCN(c2nc(-c3ccccn3)nnc2-c2ccccc2)CC1`, the “activity change, negative = inhibition” value was “inactive”. As for `O=C(NCCN1CCOCC1)c1cc(-c2ccccc2)on1`, the “activity change, negative = inhibition” value was “inactive”.

In the case of `O=C(NCCCN1CCOCC1)c1cc(-c2ccccc2)on1`, the “activity change, negative = inhibition” value is “inactive”. For the molecule `c1ccc(-c2nnc(-c3ccccn3)nc2NCCCN2CCOCC2)cc1`, the “activity change, negative = inhibition” value was “inactive”. On the same count and under the same terms, as for `c1ccc(-c2nnc(-c3ccccn3)nc2Nc2cnc3ccccc3n2)cc1`, the entry is “inactive”; as for `O=C(NCCCO)c1cc(-c2ccccc2)on1`, “inactive”. Same read-out and setting: as for `Cc1ccccc1CNc1nc(-c2ccccn2)nnc1-c1ccccc1`, the entry is “inactive”. Take `c1ccc(-c2nnc(Nc3nc(-c4ccccn4)nnc3-c3ccccc3)s2)cc1`: the “activity change, negative = inhibition” value was “inactive”.

With `c1ccc(-c2nnc(-c3ccccn3)nc2NCCN2CCOCC2)cc1`, the “activity change, negative = inhibition” value is “inactive”.

Turning to `Cc1cccc(NC(=O)c2cc(-c3ccccc3)on2)n1`, the half-maximal activity concentration (AC50) is 2.63 µM.

Regarding `O=C(NC1Cc2ccccc2C1)c1cc(-c2ccccc2)on1`, the “activity change, negative = inhibition” value was “inactive”.

On to `Cc1ccc(Nc2nc(-c3ccccn3)nnc2-c2ccccc2)cn1`, for which the “activity change, negative = inhibition” value is “inactive”.

For `O=C(c1cc(-c2ccccc2)on1)N1CCc2cccnc21`, the “activity change, negative = inhibition” value was “inactive”. Same read-out and setting: as for `CN1CCN(C(=O)c2cc(-c3ccccc3)on2)CC1`, the entry is “inactive”; as for `O=C(NCc1ccccc1)c1cc(-c2ccccc2)on1`, “inactive”; as for `c1ccc(-c2csc(Nc3nc(-c4ccccn4)nnc3-c3ccccc3)n2)cc1`, “inactive”.

With `O=C(NC1CCc2ccccc2C1)c1cc(-c2ccccc2)on1` (centres undefined), the “activity change, negative = inhibition” value was “inactive”.

The values above are taken from PubChem BioAssay AID488804 (Broad Institute, 2010).
